Values after ≈ are worked out from the molar mass of the structure shown.
Key:
Klebsiella aerogenes = assay: Minimum inhibitory concentration against Enterobacter aerogenes; type: functional
Outline: (§1)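 Agar dilution MIC in μg/mL. […] Organisms not run are marked not tested.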

Streptococcus pneumoniae = assay: Minimum inhibitory concentration against Streptococcus pneumoniae; type: functional; outline: as §1
Streptococcus pyogenes = assay: Minimum inhibitory concentration against Streptococcus pyogenes; type: functional; outline: as §1
Staphylococcus aureus = assay: Minimum inhibitory concentration against Staphylococcus aureus; type: functional; outline: as §1
Klebsiella pneumoniae = assay: Minimum inhibitory concentration against Klebsiella pneumoniae; type: functional; outline: as §1
Escherichia coli = assay: Minimum inhibitory concentration against Escherichia coli; type: functional; outline: as §1
Salmonella typhi = assay: Minimum inhibitory concentration against Salmonella typhi; type: functional, Salmonella enterica subsp. enterica serovar Typhi; settings: Salmonella enterica
Haemophilus influenzae [1] = assay: (§2) Minimum inhibitory concentration against Haemophilus influenzae; type: functional; outline: as §1
Haemophilus influenzae [2] = assay: as §2; type: functional; outline: as §1; remark: listed apart in the source

| Compound | MIC (Klebsiella aerogenes) [µg/mL] | MIC (Streptococcus pneumoniae) [µg/mL] | MIC (Streptococcus pyogenes) [µg/mL] | MIC (Staphylococcus aureus) [µg/mL] | MIC (Klebsiella pneumoniae) [µg/mL] | MIC (Escherichia coli) [µg/mL] | MIC (Salmonella typhi) [µg/mL] | MIC (Haemophilus influenzae [1]) [µg/mL] | MIC (Haemophilus influenzae [2]) [µg/mL] |
| --- | --- | --- | --- | --- | --- | --- | --- | --- | --- |
| O=C(CSc1nccs1)N[C@@H]1C(=O)N2C(C(=O)O)=C(Cl)CS[C@H]12 | > 128 | 0.5 (≈ 1.28 µM) | 0.25 (≈ 0.638 µM) | 1 (≈ 2.55 µM) | 16 (≈ 40.8 µM) | 32 (≈ 81.7 µM) | 16 (≈ 40.8 µM) | – | – |
| O=C(Cc1noc(C(Cl)(Cl)Cl)n1)N[C@@H]1C(=O)N2C(C(=O)O)=CCS[C@H]12 | 128 (≈ 299 µM) | 2 (≈ 4.68 µM) | 2 (≈ 4.68 µM) | 2 (≈ 4.68 µM) | 32 (≈ 74.8 µM) | 32 (≈ 74.8 µM) | 16 (≈ 37.4 µM) | 32 (≈ 74.8 µM) | 16 (≈ 37.4 µM) |
| O=C(Cc1ccc(F)cc1)N[C@@H]1C(=O)N2C(C(=O)O)=C(Cl)CS[C@H]12 | > 128 | 0.125 (≈ 0.337 µM) | 0.06 (≈ 0.162 µM) | 0.5 (≈ 1.35 µM) | 32 (≈ 86.3 µM) | 32 (≈ 86.3 µM) | 16 (≈ 43.2 µM) | 4 (≈ 10.8 µM) | 1 (≈ 2.7 µM) |
| Nc1ccc(CC(=O)N[C@@H]2C(=O)N3C(C(=O)O)=C(Cl)CS[C@H]23)cc1 | 128 (≈ 348 µM) | 0.125 (≈ 0.34 µM) | 0.06 (≈ 0.163 µM) | 0.5 (≈ 1.36 µM) | 2 (≈ 5.44 µM) | 16 (≈ 43.5 µM) | 2 (≈ 5.44 µM) | 1 (≈ 2.72 µM) | 0.5 (≈ 1.36 µM) |
| O=C(COc1ccc(Cl)cc1)N[C@@H]1C(=O)N2C(C(=O)O)=C(Cl)CS[C@H]12 | > 128 | 0.03 (≈ 0.0744 µM) | 0.03 (≈ 0.0744 µM) | 0.125 (≈ 0.31 µM) | > 128 | > 128 | > 128 | 1 (≈ 2.48 µM) | 1 (≈ 2.48 µM) |
| COc1ccc(OCC(=O)N[C@@H]2C(=O)N3C(C(=O)O)=C(Cl)CS[C@H]23)cc1 | > 128 | 0.125 (≈ 0.313 µM) | 0.06 (≈ 0.15 µM) | 0.25 (≈ 0.627 µM) | > 128 | > 128 | > 128 | 2 (≈ 5.01 µM) | 2 (≈ 5.01 µM) |
| O=C(CSc1nc[nH]n1)N[C@@H]1C(=O)N2C(C(=O)O)=C(Cl)CS[C@H]12 | > 128 | 2 (≈ 5.32 µM) | 0.5 (≈ 1.33 µM) | 4 (≈ 10.6 µM) | 16 (≈ 42.6 µM) | 16 (≈ 42.6 µM) | 16 (≈ 42.6 µM) | 4 (≈ 10.6 µM) | 4 (≈ 10.6 µM) |
| COc1ccccc1CC(=O)N[C@@H]1C(=O)N2C(C(=O)O)=C(Cl)CS[C@H]12 | > 128 | 1 (≈ 2.61 µM) | 1 (≈ 2.61 µM) | 1 (≈ 2.61 µM) | > 128 | > 128 | > 128 | 2 (≈ 5.22 µM) | 1 (≈ 2.61 µM) |
| O=C(Cc1ccc(Cl)cc1)N[C@@H]1C(=O)N2C(C(=O)O)=C(Cl)CS[C@H]12 | > 128 | 0.125 (≈ 0.323 µM) | 0.06 (≈ 0.155 µM) | 0.25 (≈ 0.646 µM) | 128 (≈ 331 µM) | 64 (≈ 165 µM) | 64 (≈ 165 µM) | 1 (≈ 2.58 µM) | 0.5 (≈ 1.29 µM) |
| Cc1nc(CC(=O)N[C@@H]2C(=O)N3C(C(=O)O)=C(Cl)CS[C@H]23)c(-c2ccccc2)s1 | > 128 | 0.06 (≈ 0.133 µM) | 0.015 (≈ 0.0333 µM) | 0.125 (≈ 0.278 µM) | > 128 | > 128 | > 128 | 32 (≈ 71.1 µM) | 32 (≈ 71.1 µM) |
| O=C(Cc1csc2ccc(Cl)cc12)N[C@@H]1C(=O)N2C(C(=O)O)=CCS[C@H]12 | – | – | 0.03 (≈ 0.0734 µM) | 0.125 (≈ 0.306 µM) | 128 (≈ 313 µM) | 128 (≈ 313 µM) | > 128 | – | – |
| O=C(Cc1noc(C(Cl)(Cl)Cl)n1)N[C@@H]1C(=O)N2C(C(=O)O)=C(Cl)CS[C@H]12 | > 128 | 0.5 (≈ 1.08 µM) | 0.25 (≈ 0.541 µM) | 2 (≈ 4.33 µM) | 16 (≈ 34.6 µM) | 64 (≈ 138 µM) | 16 (≈ 34.6 µM) | 4 (≈ 8.66 µM) | 4 (≈ 8.66 µM) |
| COc1ccc(CC(=O)N[C@@H]2C(=O)N3C(C(=O)O)=C(Cl)CS[C@H]23)cc1OC | > 128 | 0.06 (≈ 0.145 µM) | 0.3 (≈ 0.727 µM) | 0.25 (≈ 0.606 µM) | 128 (≈ 310 µM) | 128 (≈ 310 µM) | 128 (≈ 310 µM) | 1 (≈ 2.42 µM) | 0.5 (≈ 1.21 µM) |
| O=Cc1ccc(OCC(=O)N[C@@H]2C(=O)N3C(C(=O)O)=C(Cl)CS[C@H]23)cc1 | > 128 | 0.03 (≈ 0.0756 µM) | 0.015 (≈ 0.0378 µM) | 0.25 (≈ 0.63 µM) | > 128 | > 128 | > 128 | 2 (≈ 5.04 µM) | 1 (≈ 2.52 µM) |
